PubChem BioAssay
Active and inactive are the calls of the source.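 The calls were made as follows, unless noted: active = fluorescence slope after compound addition differing from the mean of all screened samples at 99.7% confidence, in either direction; inactive = the rest.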

Target: Alpha-2C adrenergic receptor (Homo sapiens) (UniProt P18825)
Test: compounds altering alpha2C-coupled GIRK flux – cell-based, HEK293 alpha2C/GIRK1/2, thallium flux, primary screen (AID 624);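 also: slope of fluorescence ratio to pre-addition baseline per second over 15 to 24 s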
Details: thallium flux BTC fluorescence, at 10 µM, actives lie on both sides

Chain of Alpha-2C adrenergic receptor (Homo sapiens) (P18825 whole entry, looked up): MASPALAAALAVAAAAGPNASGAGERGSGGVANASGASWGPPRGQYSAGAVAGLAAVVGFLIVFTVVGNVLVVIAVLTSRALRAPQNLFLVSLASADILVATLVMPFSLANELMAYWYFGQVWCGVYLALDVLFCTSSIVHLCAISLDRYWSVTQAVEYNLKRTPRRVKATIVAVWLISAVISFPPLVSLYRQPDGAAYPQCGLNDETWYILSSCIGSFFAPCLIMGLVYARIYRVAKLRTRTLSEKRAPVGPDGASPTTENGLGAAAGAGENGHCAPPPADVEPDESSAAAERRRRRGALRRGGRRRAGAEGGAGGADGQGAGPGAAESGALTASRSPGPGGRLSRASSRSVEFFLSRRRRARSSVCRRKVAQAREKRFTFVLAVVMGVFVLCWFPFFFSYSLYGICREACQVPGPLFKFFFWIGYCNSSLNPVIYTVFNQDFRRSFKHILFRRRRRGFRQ

Row | Structure (SMILES) | slope
1 | Cc1nc(SCC(=O)c2ccccc2)c(C#N)c(-c2ccco2)c1C(=O)NCc1ccco1 | 0.0062 (inactive)
2 | CC(=O)C(=[N+]=[N-])C(=O)NCc1ccccc1 | 0.00636 (inactive)
3 | CNC(=O)c1ncnnc1N(C)C(=O)NCc1ccccc1 | 0.00729 (inactive)
4 | CCCCNC(=O)c1c(N)n(/N=C/c2cccnc2)c2nc3ccccc3nc12 | 0.0052 (inactive)
5 | Cc1ccnc(N2CCN(c3c4c(c(C#N)c5nc6ccccc6n35)CCC4)CC2)c1 | 0.00557 (inactive)
6 | CC(C)Cc1[nH]c(=O)c(C#N)c2c1CCCC2 | 0.00948 (inactive)
7 | CCOC(=O)c1c(C)n(C)c2ccc(OC)c(NC(=O)CN3CCCCC3)c12 | 0.00641 (inactive)
8 | CSc1nc(N)nc(SCC(=O)OC(C)C)c1C#N | 0.00629 (inactive)
9 | CC(=O)N/C(=N/c1nc(C)cc(C)n1)Nc1ccc(NC(C)=O)cc1 | 0.00481 (inactive)
10 | Cc1ccccc1OCC(O)Cn1c(N2CCN(c3ccccc3)CC2)nc2c1c(=O)[nH]c(=O)n2C (stereo not given) | 0.00634 (inactive)
11 | CCCOc1ccc(Cc2nn[nH]n2)cc1 | 0.00599 (inactive)
12 | CC1CN(C2CCN(C(=O)c3ccccc3Cl)CC2)CC(C)O1 (stereo not given) | 0.00459 (inactive)
13 | CCOc1nnnc2c1sc1nc(N3CCOCC3)c3c(c12)CC(C)(C)OC3 | 0.00623 (inactive)
14 | CCN(CC)CCNc1nc2c(c(=O)[nH]c(=O)n2C)n1CCOc1ccccc1 | 0.00521 (inactive)
15 | NC(=O)CSc1c[nH]c2ccccc12 | 0.00438 (inactive)
16 | C=CCn1c(-c2ccccc2)n[nH]c1=S | 0.00512 (inactive)
17 | CN1C(=O)N(c2ccccc2)C(Nc2nncs2)C1(C)C (stereo not given) | 0.00481 (inactive)
18 | COc1ccc(/C=N/n2cncn2)cc1CSc1ccccn1 | 0.00478 (inactive)
19 | COc1cc([C@@H]2[C@H]3CNCC=C3C(C#N)=C(N)C2(C#N)C#N)ccc1OC(C)C | 0.00559 (inactive)
20 | Nc1nnc(Cc2ccc(Cl)c(Cl)c2)s1 | 0.00535 (inactive)

Row | Structure (SMILES) | slope
21 | CCCOc1ccc(/C(O)=C2/C(=O)C(=O)N(CCN3CCOCC3)C2c2ccccc2)cc1 (stereo not given) | 0.00576 (inactive)
22 | CC(C)C1Cc2c(C#N)c(N)n(C)c(=S)c2CO1 (stereo not given) | 0.00431 (inactive)
23 | CNC(=O)C1CC(=O)N(Cc2ccccc2)C(=Nc2ccc(OC)cc2)S1 (stereo not given) | 0.00456 (inactive)
24 | CCCOc1ccc(C2NC(=O)NC2=O)cc1 (stereo not given) | 0.00583 (inactive)
25 | COC(=O)c1[nH]c2cc(OC)ccc2c1NC(=O)CCN1CCCC(C)(C)C1 | 0.00716 (inactive)
26 | Cc1cc(OCCN2CCOCC2)nc2ccccc12 | 0.00613 (inactive)
27 | CC(C)Nc1nc(NC(C)C)nc(N(C)n2cnnc2)n1 | 0.0051 (inactive)
28 | COc1ccc(OC)c(C(O)c2coc3ccc(O)c(CN4CCOCC4)c23)c1 (stereo not given) | 0.00476 (inactive)
29 | Cc1c([C@H]2[C@@H](CC#N)C2(C)C)c2ccccc2n1C | 0.00537 (inactive)
30 | CC1=C(C(=O)Nc2ccccc2)C(c2ccncc2)C(C#N)=C(SCC(=O)NC(C)C)N1 (stereo not given) | 0.00489 (inactive)
31 | CCCCCc1ccc(-c2ccc(=O)[nH]n2)cc1 | 0.00535 (inactive)
32 | O=C(C1=C(O)C(=O)N(CCN2CCOCC2)C1c1cccnc1)c1cc2ccccc2o1 (stereo not given) | 0.00612 (inactive)
33 | CCCCNC(=O)c1cc2n(n1)C(C(F)(F)F)CC(c1ccccc1)N2 (stereo not given) | 0.00405 (inactive)
34 | CCCC1C2C(=O)N(c3ccccc3OC)C(=O)C2ON1c1ccccc1 (stereo not given) | 0.00508 (inactive)
35 | CCOC(=O)C1=C(C)NC(=O)NC1c1ccc2c(c1)OCO2 (stereo not given) | 0.00581 (inactive)
36 | O=C(c1cccc(Cl)c1)N1CCN(C(=O)c2ccccc2F)CC1 | 0.00888 (inactive)
37 | Cc1noc(NS(=O)(=O)c2ccc(NC(=O)COc3ccccc3)cc2)c1C | 0.00522 (inactive)
38 | Cc1nc(NCCN)c(C#N)c2c1COC(C)(C)C2 | 0.00551 (inactive)
39 | Cn1c(=NCC(O)COc2ccccc2)sc2ccccc21 (stereo not given) | 0.00465 (inactive)
40 | COc1ccc(-c2nn3c(C4CCCCC4)nnc3s2)cc1OC | 0.00441 (inactive)

Tested on: not listed separately
Test: inhibitors of larval lipid processing in zebrafish, primary screen, whole organism, PED6 fluorescence, gall bladder and intestine (AID 686;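 active = a full or partial loss of lipid-probe fluorescence in the fish gall bladder, intestine or both, judged by eye; inactive = no fluorescence loss, or compound toxic to the fish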;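 also: larvae 5 to 7 days old with five fish per well; signal comes from phospholipase A2 cleavage of quenched PED6 carried via bile; overnight exposure to compound and PED6 before scoring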)
Details: Zebrafish larvae PED6 lipid processing, fluorescence scoring; screened at 20 µM (by protocol)
Summary of the method: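 Test system – live zebrafish larvae aged 5-7 days, whole organism · Buffer or medium – E3 fish medium · Reagent – quenched phospholipase substrate PED6, 100 nM final, ingested by larvae · Doses – 20 µM single dose · Incubation – overnight compound and PED6 incubation · Technique – visual fluorescence microscopy scoring of gall bladder, gut · Read-out basis – visual per-well fluorescence inhibition score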

Row | Structure (SMILES) | outcome
41 | Cc1nc(SCC(=O)c2ccccc2)c(C#N)c(-c2ccco2)c1C(=O)NCc1ccco1 | inactive
42 | CC(=O)C(=[N+]=[N-])C(=O)NCc1ccccc1 | inactive
43 | CNC(=O)c1ncnnc1N(C)C(=O)NCc1ccccc1 | inactive
44 | CCCCNC(=O)c1c(N)n(/N=C/c2cccnc2)c2nc3ccccc3nc12 | inactive
45 | Cc1ccnc(N2CCN(c3c4c(c(C#N)c5nc6ccccc6n35)CCC4)CC2)c1 | inactive
46 | CC(C)Cc1[nH]c(=O)c(C#N)c2c1CCCC2 | inactive
47 | CCOC(=O)c1c(C)n(C)c2ccc(OC)c(NC(=O)CN3CCCCC3)c12 | inactive
48 | CSc1nc(N)nc(SCC(=O)OC(C)C)c1C#N | inactive
49 | CC(=O)N/C(=N/c1nc(C)cc(C)n1)Nc1ccc(NC(C)=O)cc1 | inactive
50 | Cc1ccccc1OCC(O)Cn1c(N2CCN(c3ccccc3)CC2)nc2c1c(=O)[nH]c(=O)n2C (stereo not given) | inactive
51 | CCCOc1ccc(Cc2nn[nH]n2)cc1 | inactive
52 | CC1CN(C2CCN(C(=O)c3ccccc3Cl)CC2)CC(C)O1 (stereo not given) | inactive
53 | CCOc1nnnc2c1sc1nc(N3CCOCC3)c3c(c12)CC(C)(C)OC3 | inactive
54 | CCN(CC)CCNc1nc2c(c(=O)[nH]c(=O)n2C)n1CCOc1ccccc1 | inactive
55 | NC(=O)CSc1c[nH]c2ccccc12 | inactive
56 | C=CCn1c(-c2ccccc2)n[nH]c1=S | inactive
57 | CN1C(=O)N(c2ccccc2)C(Nc2nncs2)C1(C)C (stereo not given) | inactive
58 | COc1ccc(/C=N/n2cncn2)cc1CSc1ccccn1 | inactive
59 | COc1cc([C@@H]2[C@H]3CNCC=C3C(C#N)=C(N)C2(C#N)C#N)ccc1OC(C)C | inactive
60 | Nc1nnc(Cc2ccc(Cl)c(Cl)c2)s1 | inactive

Row | Structure (SMILES) | outcome
61 | CCCOc1ccc(/C(O)=C2/C(=O)C(=O)N(CCN3CCOCC3)C2c2ccccc2)cc1 (stereo not given) | inactive
62 | CC(C)C1Cc2c(C#N)c(N)n(C)c(=S)c2CO1 (stereo not given) | inactive
63 | CNC(=O)C1CC(=O)N(Cc2ccccc2)C(=Nc2ccc(OC)cc2)S1 (stereo not given) | inactive
64 | CCCOc1ccc(C2NC(=O)NC2=O)cc1 (stereo not given) | inactive
65 | COC(=O)c1[nH]c2cc(OC)ccc2c1NC(=O)CCN1CCCC(C)(C)C1 | inactive
66 | Cc1cc(OCCN2CCOCC2)nc2ccccc12 | inactive
67 | CC(C)Nc1nc(NC(C)C)nc(N(C)n2cnnc2)n1 | inactive
68 | COc1ccc(OC)c(C(O)c2coc3ccc(O)c(CN4CCOCC4)c23)c1 (stereo not given) | inactive
69 | Cc1c([C@H]2[C@@H](CC#N)C2(C)C)c2ccccc2n1C | inactive
70 | CC1=C(C(=O)Nc2ccccc2)C(c2ccncc2)C(C#N)=C(SCC(=O)NC(C)C)N1 (stereo not given) | inactive
71 | CCCCCc1ccc(-c2ccc(=O)[nH]n2)cc1 | inactive
72 | O=C(C1=C(O)C(=O)N(CCN2CCOCC2)C1c1cccnc1)c1cc2ccccc2o1 (stereo not given) | inactive
73 | CCCCNC(=O)c1cc2n(n1)C(C(F)(F)F)CC(c1ccccc1)N2 (stereo not given) | inactive
74 | CCCC1C2C(=O)N(c3ccccc3OC)C(=O)C2ON1c1ccccc1 (stereo not given) | inactive
75 | CCOC(=O)C1=C(C)NC(=O)NC1c1ccc2c(c1)OCO2 (stereo not given) | inactive
76 | O=C(c1cccc(Cl)c1)N1CCN(C(=O)c2ccccc2F)CC1 | inactive
77 | Cc1noc(NS(=O)(=O)c2ccc(NC(=O)COc3ccccc3)cc2)c1C | inactive
78 | Cc1nc(NCCN)c(C#N)c2c1COC(C)(C)C2 | inactive
79 | Cn1c(=NCC(O)COc2ccccc2)sc2ccccc21 (stereo not given) | inactive
80 | COc1ccc(-c2nn3c(C4CCCCC4)nnc3s2)cc1OC | inactive
